The text below walks through data of ChEMBL document CHEMBL1212851, “Baculiferins A-O, O-sulfated pyrrole alkaloids with anti-HIV-1 activity, from the Chinese marine sponge Iotrochota baculifera” (Bioorg Med Chem, 2010).

Molecules are shown by their SMILES. In brackets after ≈: the same amount, converted by molar mass. Activity calls are given as the source filed them. No cut-off for these calls is given here.

Experiment [1] relates to Human immunodeficiency virus 1. The experiment is described as follows: Binding affinity to HIV1 recombinant Vif at 20 ug/ml. The method in brief: (§1)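 Recombinant gp41, Vif or APOBEC3G each immobilized on a CM5 sensor chip in a separate flow cell. Binding monitored by surface plasmon resonance on a BIAcore instrument.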
The subject of another experiment is Bel-7402. The experiment is described as follows: Cytotoxicity against human Bel7402 cells. Format: functional, cell-based.
A further experiment concerns BGC-823. The experiment is described as follows: Cytotoxicity against human BGC823 cells. The class given is functional, cell-based.
Experiment [2] relates to Candida albicans. The experiment is described as follows: Multidrug reversal activity in Candida albicans isolate GU5 assessed as brefeldin A MIC in presence of 30 uM compound expressing CDR1 and CDR2 by two fold dilution method.
The subject of a further experiment is HCT-8. In words: Cytotoxicity against human HCT8 cells. The class given is functional, cell-based. The following applies: for IC50: pooled result: one value given for 4 cell lines, strains, targets or settings.
The next experiment deals with A549. The experiment is described as follows: Cytotoxicity against human A549 cells. The class given is functional, cell-based.
Experiment [3] relates to Human immunodeficiency virus 1. In words: Antiviral activity against HIV1 3B infected in human MT4 cells after 5 days by p24 antigen detection assay. Format: functional, organism-based. The settings on record: Human immunodeficiency virus 1, 3B, MT4, 120 h. The method in brief:
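MT-4 cells infected with 10000 TCID50 HIV-1 IIIB for 2 h at 37 °C, washed, then plated at 5 × 10^4 cells per well. Compounds added from 250 µg/mL in fivefold serial dilutions, five dilutions with four replicates each. Cultures held 5 d at 37 °C in 5% CO2. On day 3 half the supernatant was replaced with fresh compound or medium. On day 5 supernatant p24 measured, inhibition computed relative to virus control, and IC50 taken by linear regression.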

Experiment [4] concerns the target DNA dC->dU-editing enzyme APOBEC-3G (Homo sapiens) (UniProt Q9HC16). The experiment is described as follows: Binding affinity to human recombinant APOBEC3G at 20 ug/ml. The essentials:
as §1

The subject of experiment [5] is Human immunodeficiency virus 1. In words: Antiviral activity against HIV1 3B infected in human MAGI cells after 40 to 48 hrs assessed as inhibition of viral life cycle. The class given is functional, organism-based. The settings on record: Human immunodeficiency virus 1, 3B. The method in brief: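 HeLa-CD4-LTR-β-gal (MAGI) indicator cells plated at 6000 per well and infected with 2000 TCID50 HIV-1 IIIB. Compounds added in fourfold serial dilutions, five dilutions with four replicates each, at a final top concentration of half the 200 µg/mL stock dilution. Cells incubated 40–48 h at 37 °C in 5% CO2, then fixed, stained, and blue cells counted by microscopy. Single-round infection.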

The test system of another experiment is A2780. In words: Cytotoxicity against human A2780 cells. The class given is functional, cell-based.
The test system of experiment [6] is Human immunodeficiency virus 1. The experiment is described as follows: Antiviral activity against HIV1 infected in human HEK293 cells assessed as inhibition of viral replication. The class given is functional, organism-based. The essentials:
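VSVG-pseudotyped HIV-luc virus system in HEK-293 cells, used to assess inhibition of HIV-1 replication.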

For experiment [7], the system named is Candida albicans. The experiment is described as follows: Effect on brefeldin A MIC against Candida albicans isolate GU4 in presence of 30 uM compound by two fold dilution method.
Experiment [8] deals with Human immunodeficiency virus 1. The experiment is described as follows: Binding affinity to HIV1 recombinant gp41 at 20 ug/ml. The essentials: as §1

DNA dC->dU-editing enzyme APOBEC-3G (Homo sapiens), sequence (Q9HC16 whole entry): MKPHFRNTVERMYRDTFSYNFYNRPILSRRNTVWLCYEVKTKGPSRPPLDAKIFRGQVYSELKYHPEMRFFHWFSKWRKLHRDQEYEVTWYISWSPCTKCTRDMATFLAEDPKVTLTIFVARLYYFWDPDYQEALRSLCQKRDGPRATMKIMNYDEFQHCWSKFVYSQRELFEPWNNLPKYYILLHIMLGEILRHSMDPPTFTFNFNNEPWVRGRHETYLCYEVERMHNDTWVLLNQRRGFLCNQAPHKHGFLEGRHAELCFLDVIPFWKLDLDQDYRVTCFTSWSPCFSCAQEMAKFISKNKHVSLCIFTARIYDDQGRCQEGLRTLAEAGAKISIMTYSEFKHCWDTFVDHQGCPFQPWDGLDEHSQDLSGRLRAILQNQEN

One may read the MIC as the lowest concentration that inhibits growth of the organism. One may read the IC50 as the point on the concentration scale where inhibition reaches its midpoint. For `O=C1C(c2ccc(O)c(O)c2)=c2c(c3c(n2CCc2ccc(O)cc2)=C(c2ccc(O)c(O)c2)C(=O)c2cc(O)c(O)cc2-3)-c2cc(O)c(O)cc21` [PURPURONE], the values for the RU in experiment [1], in experiment [4] and in experiment [8] were -25.7 pg/mm2, -26.3 pg/mm2 and -23 pg/mm2, respectively. Moreover, the result (in the experiment with Bel-7402; in the experiment on BGC-823; in the experiment with HCT-8; in the experiment with A549; with A2780; in experiment [6]) was inactive. Moreover, the minimal inhibitory concentration (MIC) was determined as 25 µg/mL in the experiment with Candida albicans [2] and 12.5 µg/mL in the experiment with Candida albicans [7]. Also, the IC50 in experiment [3] and in [5] was greater than 25 µg/mL throughout.

On to `O=C(O)Cn1c2c(c3c1=C(c1ccc(O)c(O)c1)C(=O)c1cc(O)c(O)cc1-3)-c1cc(O)c(O)cc1C(=O)C=2c1ccc(O)c(O)c1` [BACULIFERIN L], for which the RU in experiment [1] turned out to be 1980 pg/mm2; in experiment [4], 2170 pg/mm2; in [8], 469 pg/mm2. Besides, the outcome (with Bel-7402; in the experiment on BGC-823; in the experiment with HCT-8; with A549; in the experiment with A2780; in [6]) was inactive. Also, the values for the concentration for half-maximal inhibition (IC50) in experiment [3] and in experiment [5] were 7 µg/mL (≈ 11 µM) and 4.1 µg/mL (≈ 6.45 µM), respectively.

Regarding `O=C1C(c2ccc(O)c(O)c2)=C2C(=C(c3ccc(O)c(O)c3)C(=O)N2CCc2ccc(O)cc2)c2cc(O)c(O)cc21` [BACULIFERIN K], the RU worked out at 448 pg/mm2 in experiment [1] and 523 pg/mm2 in experiment [8]. In addition, the outcome (with Bel-7402; in the experiment with BGC-823; in the experiment on HCT-8; in the experiment with A549; in the experiment on A2780; in experiment [6]) was inactive. The IC50 in experiment [3] is 5.5 µg/mL (≈ 9.73 µM); in [5], less than 0.4 µg/mL.

`O=C1C(c2ccc(O)c(O)c2)=C2C(=C(c3ccc(O)c(O)c3)C(=O)N2CCc2ccc(OS(=O)(=O)O)cc2)c2cc(O)c(O)cc21`: the RU in experiment [1] worked out at 529 pg/mm2; in experiment [4] it was 765 pg/mm2; in experiment [8], 1490 pg/mm2. Moreover, the result (in the experiment with Bel-7402; with BGC-823; in the experiment with HCT-8; in the experiment with A549; in the experiment with A2780; in experiment [6]) was inactive.

On to `O=C1C(c2ccc(O)c(O)c2)=c2c(c3c(n2CCc2ccc(O)cc2)=C(c2ccc(O)c(OS(=O)(=O)O)c2)C(=O)c2cc(O)c(OS(=O)(=O)O)cc2-3)-c2cc(OS(=O)(=O)O)c(O)cc21` [BACULIFERIN H], for which the RU stood at 259 pg/mm2 in [1], 578 pg/mm2 in experiment [4] and 76.2 pg/mm2 in experiment [8]. Also, the result (in the experiment with Bel-7402; with BGC-823; in the experiment on HCT-8; in the experiment with A549; with A2780; in experiment [6]) was inactive. The concentration for half-maximal inhibition (IC50) in experiment [3] worked out at 1.4 µg/mL (≈ 1.49 µM); in experiment [5], 1.3 µg/mL (≈ 1.39 µM).

On to `O=c1oc2cc(O)c(O)cc2c2c1[nH]c1c(=O)oc3cc(O)c(O)cc3c12`, for which, in experiment [1], the RU is 11.7 pg/mm2. The outcome (in the experiment with Bel-7402; in the experiment with BGC-823; in the experiment with HCT-8; in the experiment with A549; with A2780; in [6]) was inactive.

Take `O=C1C(c2ccc(O)c(OS(=O)(=O)O)c2)=c2c(c3c(n2CCc2ccc(O)cc2)=C(c2ccc(O)c(OS(=O)(=O)O)c2)C(=O)c2cc(O)c(O)cc2-3)-c2cc(O)c(O)cc21` [BACULIFERIN C]: the RU worked out at 296 pg/mm2 in [1], 886 pg/mm2 in experiment [4] and 116 pg/mm2 in experiment [8]. Besides, the outcome (in the experiment with Bel-7402; in the experiment with BGC-823; in the experiment with HCT-8; in the experiment on A549; in the experiment with A2780; in experiment [6]) was inactive. The IC50 in [3] was 8.4 µg/mL (≈ 9.79 µM); in [5], 1.2 µg/mL (≈ 1.4 µM).

Consider `O=C(O)CN1C(=O)C(c2ccc(O)c(O)c2)=C2C1=C(c1ccc(O)c(O)c1)C(=O)c1cc(O)c(O)cc12` [BACULIFERIN N], for which the RU worked out at 597 pg/mm2 in [1] and 953 pg/mm2 in experiment [8]. Also, the result (in the experiment with Bel-7402; with BGC-823; in the experiment with HCT-8; with A549; with A2780; in experiment [6]) was inactive. Further, the half-inhibitory concentration (IC50) in experiment [3] is 4.4 µg/mL (≈ 8.74 µM); in experiment [5] it was less than 0.1 µg/mL.

For `O=C1C(c2ccc(O)c(O)c2)=c2c(c3c(n2CCc2ccc(O)cc2)=C(c2ccc(O)c(O)c2)C(=O)c2cc(O)c(OS(=O)(=O)O)cc2-3)-c2cc(OS(=O)(=O)O)c(O)cc21` [BACULIFERIN D], the result (in the experiment with Bel-7402; with BGC-823; in the experiment with HCT-8; in the experiment on A549; with A2780; in experiment [6]) was inactive. For the same compound, the MIC worked out at 50 µg/mL in the experiment on Candida albicans [2] and 12.5 µg/mL in the experiment with Candida albicans [7].

For `O=C(O)Cn1c2c(c3c1=C(c1ccc(O)c(O)c1)C(=O)c1cc(O)c(OS(=O)(=O)O)cc1-3)-c1cc(O)c(O)cc1C(=O)C=2c1ccc(O)c(O)c1` [BACULIFERIN M], the RU amounted to 1900 pg/mm2 in experiment [1], 2460 pg/mm2 in experiment [4] and 380 pg/mm2 in experiment [8]. In addition, the MIC in the experiment on Candida albicans [2] is 50 µg/mL; in the experiment on Candida albicans [7], 12.5 µg/mL. The IC50 with HCT-8 is 65.8 µM; in experiment [3], 5 µg/mL (≈ 6.99 µM); in experiment [5] it was 0.2 µg/mL (≈ 0.279 µM). In addition, the result (in the experiment with A2780; in experiment [6]) was inactive.

`O=C1C(c2ccc(O)c(O)c2)=C2C(=C(c3ccc(OS(=O)(=O)O)c(O)c3)C(=O)N2CCc2ccc(O)cc2)c2cc(O)c(O)cc21`: the RU in experiment [1] stood at 638 pg/mm2; in experiment [8], 1350 pg/mm2. Further, the result (in the experiment on Bel-7402; in the experiment with BGC-823; in the experiment on HCT-8; with A549; in the experiment on A2780; in experiment [6]) was inactive.

As to `O=C1C(c2ccc(O)c(OS(=O)(=O)O)c2)=c2c(c3c(n2CCc2ccc(O)cc2)=C(c2ccc(O)c(OS(=O)(=O)O)c2)C(=O)c2cc(O)c(OS(=O)(=O)O)cc2-3)-c2cc(O)c(O)cc21` [BACULIFERIN G], the RU in [1] came out at 447 pg/mm2; in experiment [4] it was 572 pg/mm2; in experiment [8] it was 125 pg/mm2. Besides, the IC50 came out at 19.7 µM with HCT-8, 3.2 µg/mL (≈ 3.41 µM) in experiment [3], 4.4 µg/mL (≈ 4.69 µM) in [5] and 19.7 µM with A2780. Moreover, the result in experiment [6] was inactive.

`O=c1oc2cc(O)c(O)cc2c2c1[nH]c1c(=O)oc3cc(O)c(OS(=O)(=O)O)cc3c12` [BACULIFERIN O] came in with an IC50 with HCT-8 of 33.1 µM. Besides, the result (with A2780; in experiment [6]) was inactive.
